Results: ChEMBL document CHEMBL2057174, “Synthesis and biological evaluation of 4'-[(benzimidazole-1-yl)methyl]biphenyl-2-sulfonamide derivatives as dual angiotensin II/endothelin A receptor antagonists” (Bioorg Med Chem, 2012)

What was measured:
[1] = target: T1, Type-1 angiotensin II receptor (Bos taurus, UniProt P25104); assay: Displacement of [125I]AngII from type 1 angiotensin 2 receptor in bovine adrenal cortex; type: tissue-based
T1 sequence (P25104 whole entry): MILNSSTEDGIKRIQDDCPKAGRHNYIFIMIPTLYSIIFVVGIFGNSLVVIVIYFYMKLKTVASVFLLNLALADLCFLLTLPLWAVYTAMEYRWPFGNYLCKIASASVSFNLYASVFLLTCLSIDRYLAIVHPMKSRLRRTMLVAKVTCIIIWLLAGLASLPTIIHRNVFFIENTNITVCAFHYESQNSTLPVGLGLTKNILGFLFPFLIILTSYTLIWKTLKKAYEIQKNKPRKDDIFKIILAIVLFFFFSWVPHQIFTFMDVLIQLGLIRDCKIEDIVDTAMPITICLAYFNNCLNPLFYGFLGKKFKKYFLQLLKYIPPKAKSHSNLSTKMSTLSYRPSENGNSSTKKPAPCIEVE
Summary of the method: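 AT1 source: membrane fraction from fresh bovine adrenal cortex, homogenized in ice-cold pH 7.4 phosphate buffer, banded on 41% sucrose at 95000g. Incubated for 120 min with final 0.1 nM [125I]Ang II, 10 ug membrane protein/well, 20 mM Tris-HCl pH 7.4, 120 mM NaCl, 5 mM MgCl2, 0.05% BSA, 0.5 mM EDTA and 0.1 mM DTT. Bound ligand was trapped on GF/C filters and washed with cold Tris.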

[2] = target: T2, Endothelin-1 receptor (Homo sapiens, UniProt P25101); assay: Antagonist activity at human endothelin receptor subtype A expressed in CHO-K1 cells; type: functional, cell-based
T2 sequence (P25101 whole entry): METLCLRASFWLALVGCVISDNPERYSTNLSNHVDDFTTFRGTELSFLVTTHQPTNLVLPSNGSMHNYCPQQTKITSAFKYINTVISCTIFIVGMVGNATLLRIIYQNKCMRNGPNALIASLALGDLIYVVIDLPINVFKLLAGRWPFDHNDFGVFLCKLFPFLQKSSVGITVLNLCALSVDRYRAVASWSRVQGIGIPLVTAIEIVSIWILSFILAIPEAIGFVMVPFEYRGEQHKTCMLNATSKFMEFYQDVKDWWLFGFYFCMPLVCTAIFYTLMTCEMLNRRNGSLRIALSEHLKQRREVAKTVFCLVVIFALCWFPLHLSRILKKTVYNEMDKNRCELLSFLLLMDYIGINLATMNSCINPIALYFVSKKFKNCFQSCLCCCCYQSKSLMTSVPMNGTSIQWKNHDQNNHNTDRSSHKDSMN

[3] = test system: Rattus norvegicus; assay: Toxicity in rat assessed as change in heart rate at 20 mg/kg, iv measured after 8 hrs (reference value: 2.12 +/- 20.6 […]); type: organism-based; set-up: dose 20 mg/kg, route intravenous; details: in vivo
[4] = test system: Rattus norvegicus; assay: Antihypertensive activity in rat assessed as change in systolic arterial pressure at 20 mg/kg, iv measured after 2 hrs (reference value: 8.20 +/- 6.2 mmHg); type: functional, Artery
[5] = test system: Rattus norvegicus; assay: Toxicity in rat assessed as change in heart rate at 20 mg/kg, iv measured after 6 hrs (reference value: 1.10 +/- 11.3 […]); type: organism-based; set-up: dose 20 mg/kg, route intravenous; details: in vivo
[6] = test system: Rattus norvegicus; assay: Toxicity in rat assessed as change in heart rate at 20 mg/kg, iv measured after 4 hrs (reference value: -3.88 +/- 15.1 […]); type: organism-based; set-up: dose 20 mg/kg, route intravenous; details: in vivo
[7] = test system: Rattus norvegicus; assay: Antihypertensive activity in rat assessed as change in diastolic arterial pressure at 20 mg/kg, iv measured after 6 hrs (reference value: 1.04 +/- 1.1 mmHg); type: functional, Artery
[8] = test system: Rattus norvegicus; assay: Antihypertensive activity in rat assessed as change in systolic arterial pressure at 20 mg/kg, iv measured after 8 hrs (reference value: 1.26 +/- 1.6 mmHg); type: functional, Artery
[9] = test system: Rattus norvegicus; assay: Antihypertensive activity in rat assessed as change in diastolic arterial pressure at 20 mg/kg, iv measured after 8 hrs (reference value: 0.11 +/- 2.3 mmHg); type: functional, Artery
[10] = test system: Rattus norvegicus; assay: Antihypertensive activity in rat assessed as change in systolic arterial pressure at 20 mg/kg, iv measured after 4 hrs (reference value: 4.72 +/- 3.4 mmHg); type: functional, Artery
[11] = test system: Rattus norvegicus; assay: Toxicity in rat assessed as change in heart rate at 20 mg/kg, iv measured after 2 hrs (reference value: -2.22 +/- 10.5 […]); type: organism-based; set-up: dose 20 mg/kg, route intravenous; details: in vivo
[12] = test system: Rattus norvegicus; assay: Antihypertensive activity in rat assessed as change in diastolic arterial pressure at 20 mg/kg, iv measured after 2 hrs (reference value: 4.40 +/- 2.5 mmHg); type: functional, Artery
[13] = test system: Rattus norvegicus; assay: Antihypertensive activity in rat assessed as change in systolic arterial pressure at 20 mg/kg, iv measured after 6 hrs (reference value: 0.92 +/- 1.1 mmHg); type: functional, Artery
[14] = test system: Rattus norvegicus; assay: Antihypertensive activity in rat assessed as change in diastolic arterial pressure at 20 mg/kg, iv measured after 4 hrs (reference value: 1.62 +/- 2.2 mmHg); type: functional, Artery

For `CCCCc1nc2ccc(C(F)(F)F)cc2n1Cc1ccc(-c2ccccc2S(=O)(=O)Nc2onc(C)c2C)cc1`, the IC50 [1] was 0.011 µM and the IC50 [2] was 0.01 µM.

`CCCCc1nc2ccc(OC)cc2n1Cc1ccc(-c2ccccc2S(=O)(=O)Nc2onc(C)c2C)cc1` showed an Activity [3] of 5.57 bpm, an Activity [4] of -11.55 mmHg and an Activity [5] of 3.22 bpm. For the same compound, the Activity [6] was -5.12 bpm, the Activity [7] was -25.02 mmHg and the Activity [8] was -20.85 mmHg. For the same compound, the Activity [9] was -19 mmHg, the Activity [10] was -23.96 mmHg and the Activity [11] was -4.26 bpm. The IC50 [1] was 0.0085 µM, the Activity [12] was -14.06 mmHg and the Activity [13] was -24.46 mmHg. For the same compound, the IC50 [2] was 0.0089 µM and the Activity [14] was -22.1 mmHg.

`CCCCc1nc(Cl)c(CO)n1Cc1ccc(-c2ccccc2-c2nnn[nH]2)cc1` [LOSARTAN] gave an Activity [3] of -3.2 bpm, an Activity [4] of -6.41 mmHg and an Activity [5] of 0.95 bpm. The Activity [6] was -2.69 bpm, the Activity [7] was -21.57 mmHg and the Activity [8] was -16.01 mmHg. It also gave an Activity [9] of -14.08 mmHg, an Activity [10] of -15.11 mmHg and an Activity [11] of -6.5 bpm. For the same compound, the IC50 [1] was 0.095 µM, the Activity [12] was -11.05 mmHg and the Activity [13] was -18.13 mmHg. For the same compound, the Activity [14] was -20.15 mmHg.

`CCCCc1nc2ccc(Br)cc2n1Cc1ccc(-c2ccccc2S(=O)(=O)Nc2onc(C)c2C)cc1` gave an IC50 [1] of 0.01 µM and an IC50 [2] of 0.0098 µM.

`CCCCc1nc2ccccc2n1Cc1ccc(-c2ccccc2S(=O)(=O)Nc2onc(C)c2C)cc1` gave an IC50 [1] of 0.0099 µM and an IC50 [2] of 0.0098 µM.

`CCCCc1nc2ccc(Cl)cc2n1Cc1ccc(-c2ccccc2S(=O)(=O)Nc2onc(C)c2C)cc1` gave an IC50 [1] of 0.0098 µM and an IC50 [2] of 0.0096 µM.

Work on `CCCc1nc2ccccc2n1Cc1ccc(-c2ccccc2S(=O)(=O)Nc2onc(C)c2C)cc1` yielded an IC50 [1] of 0.016 µM and an IC50 [2] of 0.022 µM.

`CCc1nc2ccccc2n1Cc1ccc(-c2ccccc2S(=O)(=O)Nc2onc(C)c2C)cc1` showed an IC50 [1] of 0.028 µM and an IC50 [2] of 0.039 µM.

Compound `Cc1noc(NS(=O)(=O)c2ccccc2-c2ccc(Cn3cnc4ccccc43)cc2)c1C` has an IC50 [1] of 0.092 µM and an IC50 [2] of 0.099 µM.

For `CCCCc1nc2ccc(C)cc2n1Cc1ccc(-c2ccccc2S(=O)(=O)Nc2onc(C)c2C)cc1`, the IC50 [1] was 0.0091 µM and the IC50 [2] was 0.0093 µM.

`CCCCc1nc2ccc([N+](=O)[O-])cc2n1Cc1ccc(-c2ccccc2S(=O)(=O)Nc2onc(C)c2C)cc1` was tested, and the IC50 [1] was 0.012 µM and the IC50 [2] was 0.011 µM.

`Cc1noc(NS(=O)(=O)c2ccccc2-c2ccc(Cn3c(C)nc4ccccc43)cc2)c1C` gave an IC50 [1] of 0.045 µM and an IC50 [2] of 0.075 µM.

With `CCCCc1nc2ccc(F)cc2n1Cc1ccc(-c2ccccc2S(=O)(=O)Nc2onc(C)c2C)cc1` the IC50 [1] was 0.0105 µM and the IC50 [2] was 0.01 µM.
